ChEMBL document CHEMBL2176910, “Identification of small molecule inhibitors of amyloid β-induced neuronal apoptosis acting through the imidazoline I(2) receptor” (J Med Chem, 2012)
The source made the active and inactive calls. The calls are words filed in the database; no cut-off is given here.

Tests used:
Mus musculus = species: Mus musculus; experiment: Inhibition of imidazole receptor 2 in mouse hippocampal neurons assessed as reduction in tPA-induced Erk1/2 activation at 30 uM pre-incubated for 4 hrs before tPA stimulation by ELISA; conditions: Hippocampus
In short: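 Primary mouse hippocampal neurons were stimulated with tPA (20 μg/mL, 1 h) with or without compound at 30 μM. Phospho-Erk1/2 was measured by ELISA with a phospho-specific antibody and normalized to total Erk1/2. Untreated cultures set the lower limit and tPA alone the upper limit.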

[1] = Inhibition of radioligand binding to N-methyl D-aspartate receptor phencyclidine binding site at 10 uM
In short: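 Radioligand binding panel. Values are average percentages of inhibition of specific binding, measured against potent standard ligands for each target.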

Hippocampal neuron [2] = experiment: (§1) Neuroprotective activity in mouse hippocampal neurons assessed as Abeta-induced neuronal apoptosis at 30 uM pre-incubated for 4 hrs before Abeta challenge for 72 hrs by TUNEL assay (reference value: 100%); assay type: functional; conditions: Hippocampus
In short: (§2)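 Aggregated Aβ (20 μM, 72 h) was applied to primary mouse hippocampal neurons with or without compound at 30 μM. Apoptosis was scored by TUNEL as the percentage of positive nuclei among total nuclei, referred to Aβ alone (100%). Medium-only cells were the negative control and DNase the positive control. n = 4, mean ± SEM, two-tailed Student's test.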

Rattus norvegicus [3] = species: Rattus norvegicus; experiment: Displacement of [3H]2-BFI from rat imidazole receptor 2 in rat whole brain at 10 uM in presence of 1 uM yohimbine
Rattus norvegicus [4] = species: Rattus norvegicus; experiment: Displacement of [3H]idazoxan from rat cerebral cortex imidazole receptor 2 at 10 uM in presence of 1 uM yohimbine; assay type: tissue-based
[5] = as §1; assay type: functional, Hippocampus, Hippocampal neuron; in short: as §2
Hippocampal neuron [6] = experiment: Neuroprotective activity against Abeta-induced neuronal apoptosis in mouse hippocampal neurons assessed as reduction in total neuronal nuclei level at 30 uM pre-incubated for 4 hrs before Abeta challenge for 72 hrs by immunofluorescence microscopy; assay type: functional, tissue-based; conditions: Hippocampus
In short: (§3)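 Primary mouse hippocampal neurons were exposed to Aβ (20 μM, 72 h) alone or with compound. Double immunofluorescence microscopy was then run for DNA fragmentation (TUNEL, green) and total neuronal nuclei (NeuN, red), with merged images. DNase-treated cells served as positive control.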

Hippocampal neuron [7] = experiment: Neuroprotective activity against Abeta-induced neuronal apoptosis in mouse hippocampal neurons assessed as reduction in DNA fragmentation at 30 uM pre-incubated for 4 hrs before Abeta challenge for 72 hrs by immunofluorescence microscopy; assay type: functional, tissue-based; conditions: Hippocampus; in short: as §3

SMILES	inhibition [1] [%]	Activity (Hippocampal neuron [2])	inhibition of tPA-induced Erk1/2 activation (active/inactive call) (Mus musculus)	also measured
C[C@]12N[C@H](Cc3ccccc31)c1ccccc12	98	–	–	inhibition (Mus musculus): Active
c1ccc(C2NCCc3sccc32)cc1 (configuration not stated)	–	Active	Active	–
c1ccc(-c2ncc3cc(-n4ccnc4)ccc3n2)cc1	–	–	–	inhibition (Rattus norvegicus [3]): 92%; inhibition (Rattus norvegicus [4]): 66%
CN1CCn2cccc2C1c1ccccc1 (configuration not stated)	–	Active	Active	–
CN1CCCC2(CCCNC2)C1 (configuration not stated)	–	inactive	Active	–
c1csc(C2NCCc3ccccc32)c1 (configuration not stated)	–	Active	Active	–
c1ccc(C2NCCc3ccccc32)cc1 (configuration not stated)	69	inactive	Active	–
CC12CC3CC(C)(C1)CC(N)(C3)C2 [MEMANTINE]	92	–	Active	Activity [5]: 42.3%; Activity (Hippocampal neuron [6]): Active; Activity (Hippocampal neuron [7]): Active
CN1Cc2ccccc2C2CCc3ccccc3C21 (configuration not stated)	–	inactive	Active	–
